Structures are written as SMILES.

Type in all cases: functional
For assay [1], the species on record is Homo sapiens. Description: Compound concentration that cause 50% inhibition of human platelet aggregation by COL/EPI cartridges. The method, boiled down:
(§1)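 Human whole blood drawn by forearm venipuncture into 3.8% (0.129 M) buffered sodium citrate (1:9 anticoagulant:blood). Aliquots incubated with compound (in 0.1 N NaOH/water 1:10; final 1–5 mM) 37 °C, 30 min, then loaded into PFA-100 cartridge (collagen/epinephrine or collagen/ADP). Closure time read in seconds; % inhibition calculated against vehicle-treated control blood.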

For assay [2], the species on record is Homo sapiens. Put plainly: Compound was evaluated for the inhibitory activity against human platelet aggregation by COL/ADP cartridges at a concentration of 4 x 10 e-3 M. Conditions: for inhibition at 4000 µM: Homo sapiens. In short, it runs like this:
as §1

The species entered for assay [3] is Homo sapiens. Put plainly: Compound was evaluated for the inhibitory activity against human platelet aggregation by COL/ADP cartridges at a concentration of 2 x 10 e-3 M. In short, it runs like this:
as §1

Assay [4] is filed under the species Homo sapiens. Put plainly: Compound was evaluated for the inhibitory activity against human platelet aggregation by COL/ADP cartridges at a concentration of 5 x 10 e-3 M. Conditions: for inhibition at 5000 µM: Homo sapiens. In short, it runs like this: as §1
Assay [5] is filed under the species Homo sapiens. Description: Compound was evaluated for the inhibitory activity against human platelet aggregation by COL/ADP cartridges at a concentration of 1 x 10 e-3 M. The method, boiled down:
as §1

For assay [6], the species on record is Homo sapiens. Description: Compound was evaluated for the inhibitory activity against human platelet aggregation by COL/ADP cartridges at a concentration of 3 x 10 e-3 M. The note with it: for inhibition at 3000 µM: Homo sapiens. In short, it runs like this: as §1

In general, IC50 refers to the point on the concentration scale where inhibition reaches its midpoint. Lower therefore signals higher potency. Broadly, the inhibition is the change of the read-out against control, counted positive when it falls. Lower therefore signals a response near the control. As to `Cc1ccc(C)c(OCCCC(C)(C)C(=O)O)c1` [GEMFIBROZIL], in assay [1] (Homo sapiens), it took 2670 µM to reach half-maximal inhibition (IC50). In assay [2], the inhibition at 4000 µM came out at 100%. Moreover, in assay [3], testing at 2000 µM gave an inhibition of 2.5%. The compound further gave an inhibition at 5000 µM in assay [4] of 100%. Moreover, in assay [5], the inhibition at 1000 µM came to 0%. For the same compound, 3000 µM produced 17% inhibition in assay [6].
One may read the Inhibition as the percentage by which the read-out fell short of the control. High values mean a strong effect, low ones a weak effect. For the compound `Cc1ccc(C)c(OCCCC(C)C(=O)O)c1` (stereo in doubt; 5a), inhibition in assay [1] was half-maximal at 2470 µM (IC50). Moreover, the Inhibition in assay [2] is given as 4.39%; in assay [4] it was 24.39%; in assay [6] it was 0.49%.
Compound `Cc1ccc(C)c(OCCCC(C)C(=O)O)c1` (single isomer, unassigned; (-)) gave an IC50 in assay [1] of 2610 µM. In addition, the Inhibition is reported as 100% in assay [4] and 0% in assay [6].
The compound `CCC(CCCOc1cc(C)ccc1C)C(=O)O` (single isomer, unassigned; (+)) gave an IC50 in assay [1] of 4120 µM. Also, the Inhibition in assay [2] is given as 0%; in assay [4], 100%; in assay [6] it was 0%.
`CC(=O)Oc1ccccc1C(=O)O` [ASPIRIN] returned an IC50 in assay [1] (Homo sapiens) of 50 µM. Testing at 4000 µM in assay [2] gave an inhibition of 6.76%. In assay [3], this compound yielded an inhibition at 2000 µM of 0%. In addition, testing at 5000 µM in assay [4] gave an inhibition of 17.1%. Moreover, the inhibition at 1000 µM in assay [5] came to 0%. For the same compound, in assay [6], the inhibition at 3000 µM is 0%.
In the case of `Cc1ccc(C)c(OCCCC(C)C(=O)O)c1` (single isomer, unassigned; (+)), in assay [1] (Homo sapiens), the IC50 was 3090 µM. Also, the Inhibition stood at 0% in assay [2], 5.36% in assay [4] and 0.97% in assay [6]. The same compound registered an inhibition at 2000 µM in assay [3] of 0%. This compound showed an inhibition at 1000 µM in assay [5] of 0%.
Take `CCC(CCCOc1cc(C)ccc1C)C(=O)O` (stereo in doubt; 5b): the 50% inhibitory concentration (IC50) in assay [1] (Homo sapiens) was determined as 2420 µM. The Inhibition in assay [2] was found to be 5.51%; in assay [4], 2.57%; in assay [6] it was 3.3%. The same compound displayed an inhibition at 2000 µM in assay [3] of 0%. In assay [5], this compound displayed an inhibition at 1000 µM of 0%.

The record behind these values is ChEMBL document CHEMBL1135232, “Synthesis and antiplatelet activity of gemfibrozil chiral analogues” (Bioorg Med Chem Lett, 2002).
